In paper PMC2141641 (The Journal of Cell Biology, 1997):

Experiments:
[1] = tested on: Human dermal microvascular endothelial cells (HMVECs); assay: Endothelial cell migration assay, HMVECs; assay type: cell-based; settings: for inhibition of bFGF-induced HMVEC migration by other CD36 ligands / effect on migration when tested alone: 2 μg/ml
In short: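 Human dermal microvascular cells (passages 6–9) were serum-starved and then migrated in a Boyden chamber 4 h at 37°C toward bFGF. Collagen I, LDL and copper-oxidized LDL were tested at 2 μg/ml, with or without 10 μg/ml anti-CD36 IgG added to both wells. Quadruplicate wells, two experiments. Counts were normalized to bFGF minus control-medium background. Two-tailed t test was run on raw data.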

[2] = tested on: Melanoma cells not transfected with CD36; settings: ref Silverstein et al., 1992; cited from earlier work
CD36-transfected HUVECs [3] = assay: Tube formation assay in Matrigel, CD36-transfected HUVECs; assay type: cell-based, human; settings: 24 h at 37°C, endogenous TSP-1 expression by clones
endothelial cells [4] = settings: in vitro; ref Tolsma et al., 1997; cited from earlier work
CD36-transfected HUVECs [5] = assay: Migration assay of CD36-transfected HUVEC clones; assay type: cell-based, human; settings: TSP-1 2 nM, bFGF
In short: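 HUVECs at passage 2 were lipofected with a CD36 plasmid (30 μg DNA, 5 h, 37°C) and selected in 100 μg/ml G418. Cloned lines were checked for CD36 by flow cytometry. Clones migrated toward bFGF in a Boyden chamber (4 h, 37°C) with 2 nM TSP-1, with or without 10 μg/ml anti-CD36 antibody OKM-5. Four experiments; normalized to bFGF minus background.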

endothelial cells [6] = settings: in vitro; ref Iruela-Arispe et al., 1991; DiPietro et al., 1994; Canfield and Schor, 1995; cited from earlier work
CD36 = settings: cited from earlier work
[7] = tested on: neovascularization, rodent cornea; settings: rodent cornea assay; ref Good et al., 1990; Tolsma et al., 1993; cited from earlier work
[8] = tested on: neovascularization, polyvinyl sponge; settings: polyvinyl sponge assay; ref Good et al., 1990; Tolsma et al., 1993; cited from earlier work
[9] = tested on: Bovine adrenal capillary endothelial cells (BCECs); assay: Endothelial cell migration assay, BCECs; assay type: cell-based
In short: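 Bovine adrenal capillary cells (DME, 10% donor calf serum, 1% endothelial mitogen; passage 15) were starved overnight in DME/0.1% BSA. 3 × 10^4 cells/well were attached 2 h at 37°C to a gelatinized membrane in an inverted Boyden chamber, then reinverted. GST–CD36 fusion proteins were preincubated with 2 nM TSP-1, warmed to room temperature, and added to the top wells. Migration to bFGF ran 4 h at 37°C. Migrated cells/10 high-power fields counted; normalized to bFGF minus background.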

endothelial cells [10] = settings: cited from earlier work
CD36 null animals = settings: ref Febbraio, M., O.V. Volpert, N.P. Bouck, and R.L. Silverstein, unpublished data; cited from earlier work
[11] = tested on: neovascularization in vivo; settings: ref O'Reilly et al., 1994; cited from earlier work

In the case of “oxidized low-density lipoprotein [OxLDL]”, the “inhibition of bFGF-induced HMVEC migration by other CD36 ligands” value (“inhibition … by other CD36 ligands” for short) [1] is reported as “inhibited bFGF-induced HMVEC migration”, the “effect on migration when tested alone” value [1] is reported as “no significant effect on migration” and the “concentration below which ineffective at inhibiting migration” value ([1]; bFGF-induced HMVEC migration, data not shown) is reported as “below 0.1 nM”.
In the case of Thrombospondin-1 [TSP-1], the “TSP-1 binding to melanoma cells not transfected with CD36” value [2] is given as “do not bind TSP-1”, the “TSP-1 inhibition of tube formation after CD36 transfection” value (CD36-transfected HUVECs [3]) is given as “became sensitive to TSP-1 inhibition of both migration and tube formation” and the “concentration inhibiting lumen formation” value (endothelial cells [4]) is given as “below 20 nM”. The “TSP-1 inhibition of migration of CD36-transfected clone 35” value (CD36-transfected HUVECs [5]; clone 35 (very low CD36)) was “refractory to TSP-1 inhibition”, the “TSP-1 inhibition of migration of CD36-transfected clones 31 and 36” value (CD36-transfected HUVECs [5]; clones 31 and 36 (higher CD36)) was “sensitive to TSP-1 inhibition” and the “concentration inhibiting tube formation” value (endothelial cells [6]) was “below 20 nM”. The “interaction of TSP-1 with CD36 amino acids 93–120” value (CD36; minimal region of CD36, ref Pearce et al., 1995) was “specific, saturable, and reversible manner”, the “inhibition of bFGF-induced HMVEC migration by TSP-1” value ([1]; TSP-1 2 nM) was “inhibition of bFGF-induced migration of HMVECs by TSP-1” and the “prevention of neovascularization in vivo, rodent cornea” value [7] was “able to prevent neovascularization in vivo”. For the same substance, the “prevention of neovascularization in vivo, polyvinyl sponge” value [8] was “able to prevent neovascularization in vivo”, the “inhibition of bFGF-induced migration by TSP-1, BCEC” value ([9]; TSP-1 2 nM) was “TSP-1 inhibition of bFGF-induced migration” and the “concentrations effective in vitro (inhibition of angiogenesis)” value (endothelial cells [10]; ref Good et al., 1990, Tolsma et al., 1993) was “subnanomolar”. The “concentration inhibiting endothelial cell migration (biphasic dose response)” value (endothelial cells [10]; ref Taraboletti et al., 1990, Tolsma et al., 1993, Gao et al., 1996) was “less than 20 nM” and the “inhibition of corneal neovascularization in CD36 null animals” value (CD36 null animals) was “defective in CD36 null animals”.
In the case of “glutathione-S-transferase [GST, reference compound]”, the “block of TSP-1 inhibition of bFGF-induced migration” value ([9]; TSP-1 2 nM, fusion protein preincubated 2 h at 4°C, migration 4 h at 37°C) is reported as “ineffective”.
For “human type I collagen [human collagen I]”, the “inhibition … by other CD36 ligands” value [1] was “inhibited bFGF-induced HMVEC migration” and the “effect on migration when tested alone” value [1] was “no significant effect on migration”.
For Angiostatin, the “inhibition of HMVEC migration by angiostatin” value ([1]; angiostatin 2 μg/ml, bFGF, control inhibitor) is listed as “inhibition of endothelial cell migration by angiostatin”, the “inhibition of endothelial cell migration in vitro by angiostatin” value (endothelial cells [10]; ref Gately et al., 1996) is listed as “well-established inhibitor of endothelial cell migration in vitro” and the “inhibition of corneal neovascularization in CD36 null animals” value (CD36 null animals) is listed as “not by angiostatin is defective in CD36 null animals”. The “inhibition of angiogenesis in vivo by angiostatin” value [11] was “of angiogenesis in vivo”.
For “FP93-120: GST–CD36 fusion protein containing the TSP-1 binding region, amino acids 93–120 (YRVRFLAKENVTQDAEDNTVSFLQPNGA; left off: GST, end not stated, kept) [reference compound]”, the “block of inhibition of migration by Col overlap peptide” value ([9]; Col overlap 30 μM, bFGF, fusion protein preincubated 2 h at 4°C) was “blocked the inhibitory effects of Col overlap”.
In the case of low-density lipoprotein [LDL], the “binding of unoxidized LDL to CD36” value (CD36; ref Endemann et al., 1993) is given as “unable to bind CD36”, the “inhibition … by other CD36 ligands” value [1] is given as “failed to influence HMVEC migration” and the “effect on migration when tested alone” value [1] is given as “no significant effect on migration”.
